According to ChEMBL document CHEMBL3853323, “Small Antimicrobial Agents Based on Acylated Reduced Amide Scaffold” (J Med Chem, 2016):
In brackets after ≈: the same amount, converted by molar mass. Activity calls are given as the source filed them. The calls are words filed in the database; no cut-off is given here.

Legend:
Klebsiella pneumoniae = experiment: Antibacterial activity against Klebsiella pneumoniae ATCC 13383 after 16 to 20 hrs by two fold serial dilution method; assay type: functional
Summary of the method: (§1)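 MIC as lowest concentration giving complete inhibition of growth after 20 h; at least three independent experiments, each in duplicate.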

Pseudomonas aeruginosa = experiment: Antibacterial activity against Pseudomonas aeruginosa ATCC 27853 after 16 to 20 hrs by two fold serial dilution method; assay type: functional; summary of the method: as §1
[1] = system: Staphylococcus epidermidis; experiment: Antibacterial activity against methicillin-resistant Staphylococcus epidermidis RP62A after 16 to 20 hrs by two fold serial dilution method; assay type: functional
Summary of the method: (§2)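 Broth MIC: the lowest concentration giving complete growth inhibition after 20 h. Run at least three times, in duplicate each time.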

Enterococcus faecalis = experiment: Antibacterial activity against vancomycin resistant Enterococcus faecalis ATCC 700802 after 16 to 20 hrs by two fold serial dilution method; assay type: functional; summary of the method: as §2
Staphylococcus aureus [2] = experiment: Antibacterial activity against methicillin-resistant Staphylococcus aureus ATCC 33591 after 16 to 20 hrs by two fold serial dilution method; assay type: functional; summary of the method: as §2
Escherichia coli = experiment: Antibacterial activity against Escherichia coli ATCC 25922 after 16 to 20 hrs by two fold serial dilution method; assay type: functional; summary of the method: as §1
[3] = Hemolytic activity in human RBC after 1 hr; assay type: ADME, cell-based, Erythrocyte; settings: human red blood cells
Summary of the method: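 Fresh K2EDTA human RBCs, PBS-washed, as 5% v/v suspension mixed 1:1 with compound dilutions, 37 °C for 1 h. Supernatant after centrifugation diluted in PBS, A540 read. % hemolysis relative to 2% Triton X-100 (positive) and PBS (negative). At least three runs, each in duplicate.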

[4] = Cytotoxicity against human K562 cells assessed as cell viability at 25 ug/ml after 24 hrs by MTT assay; assay type: toxicity, cell-based; settings: k562, 24 h
Summary of the method: (§3)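 Cells seeded at 5×10^4 per well and left 12 h, then exposed 24 h to compound at 100, 50, 25, 12.5 or 6.25 μg/mL diluted in medium. Medium replaced, MTT added for 4 h, solubilized 12 h at 37 °C, A550 read; viability % = (A − Ablank)/(Acontrol − Ablank) × 100. Run at least three times.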

[5] = Cytotoxicity against human HK2 cells assessed as cell viability at 25 ug/ml after 24 hrs by MTT assay; assay type: toxicity, cell-based; settings: hk-2, 24 h; summary of the method: as §3
Staphylococcus aureus [6] = experiment: Antibacterial activity against methicillin-resistant Staphylococcus aureus ATCC 33591 at 0.5 times MIC after 14 passages; assay type: functional
Summary of the method: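 Resistance passaging: the starting MIC was measured as in the MIC assay. Bacteria from the 1/2 MIC well seeded the next day's assay. Repeated daily for 14 passages.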

Staphylococcus aureus [7] = experiment: Bactericidal activity against methicillin-resistant Staphylococcus aureus ATCC 33591 at 25 to 50 ug/ml for 10 mins to 2 hrs by time kill assay; assay type: functional
Summary of the method: (§4)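 MRSA grown to mid-log in TSB was diluted to 10^6 CFU/mL. […] Samples were diluted 10^2–10^4-fold and plated on TSB agar. CFU were counted after overnight incubation at 37 °C and plotted against time.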

Staphylococcus aureus [8] = experiment: Bactericidal activity against methicillin-resistant Staphylococcus aureus ATCC 33591 for 10 mins to 2 hrs by time kill assay; assay type: functional; summary of the method: as §4
Staphylococcus aureus [9] = experiment: Bactericidal activity against methicillin-resistant Staphylococcus aureus ATCC 33591 assessed as disruption of bacterial membrane at 25 ug/ml after 2 hrs by DAPI staining based fluorescence microscopy; assay type: functional
Summary of the method: (§5)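 Mid-log MRSA was exposed to compound at 37 °C for 2 h, pelleted and washed three times in PBS. Cells were stained sequentially with PI (5 µg/mL) and DAPI (10 µg/mL), 15 min each on ice in the dark. Imaged with a 100× oil objective; DAPI channel 460 nm, PI channel 620 nm.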

Staphylococcus aureus [10] = experiment: Bactericidal activity against methicillin-resistant Staphylococcus aureus ATCC 33591 assessed as disruption of bacterial membrane at 25 ug/ml after 2 hrs by propidium iodide staining based fluorescence microscopy; assay type: functional; summary of the method: as §5

Compound	MIC (Klebsiella pneumoniae) [µg/mL]	MIC (Pseudomonas aeruginosa) [µg/mL]	MIC [1] [µg/mL]	MIC (Enterococcus faecalis) [µg/mL]	MIC (Staphylococcus aureus [2]) [µg/mL]	MIC (Escherichia coli) [µg/mL]	HC50 at 1 h [3] [µg/mL]	Activity [4]	Activity [5]	Activity (Staphylococcus aureus [6])	Activity (Staphylococcus aureus [7])	Activity (Staphylococcus aureus [8])	Activity (Staphylococcus aureus [9])	Activity (Staphylococcus aureus [10])
COLISTIN	0.5	1	> 50	> 50	> 50	0.5	–	–	–	–	–	–	–	–
NCCCC[C@H](N)C(=O)N[C@@H](Cc1ccccc1)CN(CC(=O)N(Cc1ccccc1)Cc1ccccc1)C(=O)CC12CC3CC(CC(C3)C1)C2	12.5 (≈ 18.1 µM)	25 (≈ 36.1 µM)	6.25 (≈ 9.03 µM)	6.25 (≈ 9.03 µM)	6.25 (≈ 9.03 µM)	6.25 (≈ 9.03 µM)	180	Non-Toxic	Non-Toxic	–	–	–	–	–
NCCCC[C@H](N)CN(CC(=O)NCc1cccc2ccccc12)C(=O)c1ccc2ccccc2c1	25 (≈ 51.8 µM)	6 (≈ 12.4 µM)	25 (≈ 51.8 µM)	25 (≈ 51.8 µM)	25 (≈ 51.8 µM)	25 (≈ 51.8 µM)	–	–	–	–	–	–	–	–
N=C(N)NCCC[C@H](N)C(=O)N[C@@H](CCCCN)C(=O)N[C@@H](Cc1ccccc1)CN(CC(=O)NCC12CC3CC(CC(C3)C1)C2)C(=O)CC12CC3CC(CC(C3)C1)C2	> 25	6.25 (≈ 7.66 µM)	3.12 (≈ 3.82 µM)	6.25 (≈ 7.66 µM)	3.12 (≈ 3.82 µM)	6.25 (≈ 7.66 µM)	250	Non-Toxic	Non-Toxic	–	–	–	–	–
NCCCC[C@@H](CN(CC(=O)NCc1cccc2ccccc12)C(=O)c1ccc2ccccc2c1)NC(=O)[C@@H](N)CCCCN	> 50	> 50	> 50	> 50	> 50	> 50	–	–	–	–	–	–	–	–
NCCCC[C@H](N)C(=O)N[C@@H](Cc1ccccc1)CN(CC(=O)NCc1cccc2ccccc12)C(=O)CC12CC3CC(CC(C3)C1)C2	12.5 (≈ 19.2 µM)	6.12 (≈ 9.39 µM)	6.25 (≈ 9.59 µM)	12.5 (≈ 19.2 µM)	6.25 (≈ 9.59 µM)	12.5 (≈ 19.2 µM)	225	Non-Toxic	Non-Toxic	–	–	–	–	–
NCCCC[C@@H](CN(CC(=O)NCc1cccc2ccccc12)C(=O)CCCN)NC(=O)c1ccc2ccccc2c1	> 50	> 50	25 (≈ 44 µM)	25 (≈ 44 µM)	25 (≈ 44 µM)	> 50	–	–	–	–	–	–	–	–
CCCCCCCCCC(=O)N[C@@H](Cc1c[nH]c2ccccc12)C(=O)N[C@@H](CC(N)=O)C(=O)N[C@@H](CC(=O)O)C(=O)N[C@@H]1C(=O)NCC(=O)N[C@@H](CCCN)C(=O)N[C@@H](CC(=O)O)C(=O)N[C@H](C)C(=O)N[C@@H](CC(=O)O)C(=O)NCC(=O)N[C@H](CO)C(=O)N[C@@H]([C@H](C)CC(=O)O)C(=O)N[C@@H](CC(=O)c2ccccc2N)C(=O)O[C@@H]1C [DAPTOMYCIN]	> 50	> 50	0.5 (≈ 0.309 µM)	1 (≈ 0.617 µM)	0.5 (≈ 0.309 µM)	> 50	–	–	–	–	–	–	–	–
NCCCC[C@H](N)C(=O)N[C@@H](Cc1ccccc1)CN(CC(=O)NCc1ccc(C(F)(F)F)cc1)C(=O)CC12CC3CC(CC(C3)C1)C2	6.25 (≈ 9.33 µM)	12.5 (≈ 18.7 µM)	3.12 (≈ 4.66 µM)	6.25 (≈ 9.33 µM)	6.25 (≈ 9.33 µM)	6.25 (≈ 9.33 µM)	200	Non-Toxic	Non-Toxic	–	–	–	–	–
NCCCC[C@H](N)C(=O)N[C@@H](Cc1ccccc1)CN(CC(=O)NCc1ccc(-c2ccccc2)cc1)C(=O)CC12CC3CC(CC(C3)C1)C2	12.5 (≈ 18.4 µM)	12.5 (≈ 18.4 µM)	6.25 (≈ 9.22 µM)	6.25 (≈ 9.22 µM)	6.25 (≈ 9.22 µM)	6.25 (≈ 9.22 µM)	160	Non-Toxic	Non-Toxic	–	–	–	–	–
NCCCC[C@H](N)C(=O)N[C@@H](Cc1ccccc1)CN(CC(=O)NCc1cc(C(F)(F)F)cc(C(F)(F)F)c1)C(=O)CC12CC3CC(CC(C3)C1)C2	6.25 (≈ 8.47 µM)	6.25 (≈ 8.47 µM)	3.12 (≈ 4.23 µM)	6.25 (≈ 8.47 µM)	3.12 (≈ 4.23 µM)	3.12 (≈ 4.23 µM)	210	Non-Toxic	Non-Toxic	–	–	–	–	–
NCCCC[C@H](NC(=O)[C@@H](N)CCCN)C(=O)N[C@@H](Cc1ccccc1)CN(CC(=O)NCC12CC3CC(CC(C3)C1)C2)C(=O)CC12CC3CC(CC(C3)C1)C2	> 25	6.25 (≈ 8.07 µM)	3.12 (≈ 4.03 µM)	6.25 (≈ 8.07 µM)	3.12 (≈ 4.03 µM)	6.25 (≈ 8.07 µM)	200	Non-Toxic	Non-Toxic	–	–	–	–	–
NCCCC[C@H](NC(=O)[C@@H](N)CCCCN)C(=O)N[C@@H](Cc1ccccc1)CN(CC(=O)NCC12CC3CC(CC(C3)C1)C2)C(=O)CC12CC3CC(CC(C3)C1)C2	> 25	6.25 (≈ 7.93 µM)	3.12 (≈ 3.96 µM)	6.25 (≈ 7.93 µM)	1.56 (≈ 1.98 µM)	6.25 (≈ 7.93 µM)	280	Non-Toxic	Non-Toxic	Active	Active	Dose-dependent effect	Active	Active
NCCCC[C@H](N)C(=O)N[C@@H](Cc1ccccc1)CN(CC(=O)NCc1cccc2ccccc12)C(=O)c1ccc2ccccc2c1	25 (≈ 39.7 µM)	12.5 (≈ 19.8 µM)	12.5 (≈ 19.8 µM)	25 (≈ 39.7 µM)	25 (≈ 39.7 µM)	25 (≈ 39.7 µM)	290	Non-Toxic	Non-Toxic	–	–	–	–	–
NCCCC[C@@H](CN(CC(=O)NCc1cccc2ccccc12)C(=O)CC12CC3CC(CC(C3)C1)C2)NC(=O)[C@@H](N)CCCCN	> 50	> 50	> 50	> 50	> 50	> 50	–	–	–	–	–	–	–	–
CC(C)(C)c1ccc(CNC(=O)CN(C[C@H](Cc2ccccc2)NC(=O)[C@@H](N)CCCCN)C(=O)CC23CC4CC(CC(C4)C2)C3)cc1	6.25 (≈ 9.5 µM)	6.25 (≈ 9.5 µM)	3.12 (≈ 4.74 µM)	6.25 (≈ 9.5 µM)	6.25 (≈ 9.5 µM)	6.25 (≈ 9.5 µM)	120	Non-Toxic	Non-Toxic	–	–	–	–	–
